For test [1], the target named is Nitric oxide synthase, inducible (Homo sapiens, UniProt P35228). Briefly: Inhibition of iNOS.
The next test deals with PC-3. Briefly: Growth inhibition of human PC3 cells incubated for 48 hrs by resazurin dye reduction based fluorimetric assay. Format: functional. The note with it: PC-3, 48 h. The essentials: (§1)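 Cells seeded at 5 × 10^3 per well in full growth medium, adhered overnight, then medium replaced with fresh medium containing serial compound concentrations or DMSO control; 48 h at 37 °C. Resazurin added, 3 h at 37 °C; fluorescence ex 560/em 590 nm, time-zero reading subtracted. GI50 by nonlinear sigmoidal dose-response fit; landomycin A positive control; four replicates.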
(Resazurin is reduced to fluorescent resorufin, in cell work by metabolically active cells.)

For the next test, the system named is NCI-H460. Briefly: Growth inhibition of human NCI-H460 cells incubated for 48 hrs by resazurin dye reduction based fluorimetric assay. It is filed as functional. The settings on record: NCI-H460, 48 h. The essentials: as §1
Test [2] is described as follows: Inhibition of bovine brain FPTase. More on the design: species or system Bos taurus.

Sequence of Nitric oxide synthase, inducible (P35228 whole entry): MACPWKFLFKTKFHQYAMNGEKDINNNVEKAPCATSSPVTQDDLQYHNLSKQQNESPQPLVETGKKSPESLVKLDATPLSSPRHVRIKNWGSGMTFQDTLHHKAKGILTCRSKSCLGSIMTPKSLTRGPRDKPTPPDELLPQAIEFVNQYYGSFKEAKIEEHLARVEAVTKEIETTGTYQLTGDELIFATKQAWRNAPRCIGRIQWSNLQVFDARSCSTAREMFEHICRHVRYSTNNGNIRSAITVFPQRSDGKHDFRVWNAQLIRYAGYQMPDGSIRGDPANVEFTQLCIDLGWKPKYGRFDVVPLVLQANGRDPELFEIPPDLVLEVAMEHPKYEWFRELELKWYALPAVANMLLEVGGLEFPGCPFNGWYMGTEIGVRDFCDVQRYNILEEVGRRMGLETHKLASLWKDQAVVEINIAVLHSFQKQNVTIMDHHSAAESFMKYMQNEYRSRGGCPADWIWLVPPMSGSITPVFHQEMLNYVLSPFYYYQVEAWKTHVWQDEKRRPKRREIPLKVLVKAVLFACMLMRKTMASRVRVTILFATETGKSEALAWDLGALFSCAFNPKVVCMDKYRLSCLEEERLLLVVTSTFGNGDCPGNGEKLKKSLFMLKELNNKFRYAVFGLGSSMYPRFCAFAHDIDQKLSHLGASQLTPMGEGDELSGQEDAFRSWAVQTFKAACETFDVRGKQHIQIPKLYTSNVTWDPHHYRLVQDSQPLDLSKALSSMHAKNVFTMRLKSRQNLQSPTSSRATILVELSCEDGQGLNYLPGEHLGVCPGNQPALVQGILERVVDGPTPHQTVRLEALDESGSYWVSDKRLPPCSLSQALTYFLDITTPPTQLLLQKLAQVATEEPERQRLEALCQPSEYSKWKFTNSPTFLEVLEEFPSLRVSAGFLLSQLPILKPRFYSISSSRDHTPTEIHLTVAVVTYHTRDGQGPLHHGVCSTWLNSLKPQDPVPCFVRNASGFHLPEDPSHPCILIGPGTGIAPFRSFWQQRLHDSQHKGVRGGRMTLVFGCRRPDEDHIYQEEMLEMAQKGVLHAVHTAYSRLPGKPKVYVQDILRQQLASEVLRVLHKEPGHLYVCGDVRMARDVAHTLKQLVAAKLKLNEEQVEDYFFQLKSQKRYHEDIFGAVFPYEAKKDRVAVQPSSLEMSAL

`C[C@@H]1O[C@@H](O[C@H]2CC[C@H](O[C@H]3[C@H](O)C[C@H](c4ccc5c(c4O)C(=O)C4=C(C5=O)[C@@]5(O)C(=O)C[C@](C)(O)C[C@@]5(O)C=C4)O[C@@H]3C)O[C@H]2C)C=CC1=O` showed a 50% inhibitory concentration (IC50) in test [1] of 43.5 µM. For `C[C@@H]1O[C@@H](O[C@H]2CC[C@H](O[C@@]3(C)CC(=O)[C@]4(O)C5=C(C=C[C@]4(O)C3)C(=O)c3c(ccc([C@H]4C[C@@H](O)[C@H](O)[C@@H](C)O4)c3O)C5=O)O[C@H]2C)C=CC1=O` (relative stereo) [SAQUAYAMYCIN G], the GI50 was determined as 0.553 µM with PC-3 and 6.72 µM in the test on NCI-H460.

As to `C[C@@H]1O[C@@H](O[C@H]2CC[C@H](O[C@@]3(C)CC(=O)[C@]4(O)C5=C(C=C[C@]4(O)C3)C(=O)c3c(ccc([C@H]4C[C@@H](O)[C@H](O[C@@H]6O[C@@H](C)C(=O)C=C6N)[C@@H](C)O4)c3O)C5=O)O[C@H]2C)C=CC1=O` (relative stereo) [SAQUAYAMYCIN I], the GI50 was 0.915 µM in the test with PC-3 and 7.94 µM with NCI-H460.

Turning to `Cc1cc(O)c2c(c1)C[C@@H](O)C1=C2C(=O)c2c(O)ccc(O[C@H]3C[C@@H](O)[C@H](O[C@H]4C[C@@H](O[C@H]5CC[C@H](O[C@H]6C[C@@H](O)[C@H](O[C@H]7C[C@@H](O[C@H]8CC[C@H](O)[C@H](C)O8)[C@H](O)[C@@H](C)O7)[C@@H](C)O6)[C@H](C)O5)[C@H](O)[C@@H](C)O4)[C@@H](C)O3)c2C1=O` [LANDOMYCIN A], the 50% growth inhibitory concentration (GI50) with PC-3 was 0.55 µM; in the test on NCI-H460, 4.11 µM. For `C[C@@H]1O[C@H]2O[C@@H]3[C@@H](C)O[C@@H](c4ccc5c(c4O)C(=O)C4=C(C5=O)[C@@]5(O)C(=O)C[C@](C)(O)C[C@@]5(O)C=C4)C[C@H]3O[C@H]2CC1=O` [SAQUAYAMYCIN B1], in that order: 1.76 µM and 13.2 µM. For `C[C@@H]1O[C@@H](O[C@H]2CC[C@H](O[C@@]3(C)CC(=O)[C@]4(O)C5=C(C=C[C@]4(O)C3)C(=O)c3c(ccc([C@H]4C[C@H]6O[C@H]7CC(=O)[C@H](C)O[C@H]7O[C@@H]6[C@@H](C)O4)c3O)C5=O)O[C@H]2C)C=CC1=O` [SAQUAYAMYCIN B], in that order: 0.0745 µM and 3.93 µM. The like results for `C[C@@H]1O[C@@H](O[C@H]2CC[C@H](O[C@@]3(C)CC(=O)[C@]4(O)C5=C(C=C[C@]4(O)C3)C(=O)c3c(ccc([C@H]4C[C@H]6O[C@H]7CC(=O)[C@H](C)O[C@H]7O[C@@H]6[C@@H](C)O4)c3O)C5=O)O[C@H]2C)C(N)=CC1=O` [SAQUAYAMYCIN H] were, in that order, 0.79 µM and 3.3 µM.

Take `C[C@@H]1O[C@H]2O[C@@H]3[C@@H](C)O[C@@H](c4ccc5c(c4O)C(=O)C4=C(C5=O)[C@@]5(O)C(=O)C[C@](C)(O[C@H]6CC[C@H](O[C@H]7CC[C@H](O)[C@H](C)O7)[C@H](C)O6)C[C@@]5(O)C=C4)C[C@H]3O[C@H]2CC1=O` [SAQUAYAMYCIN J]: the GI50 stood at 0.179 µM in the test on PC-3 and 5.69 µM with NCI-H460. In the case of `C[C@@H]1O[C@@H](O[C@H]2CC[C@H](O[C@@]3(C)CC(=O)[C@]4(O)C5=C(C=C[C@]4(O)C3)C(=O)c3c(ccc([C@H]4C[C@@H](O)[C@H](O[C@H]6CC[C@H](O)[C@H](C)O6)[C@@H](C)O4)c3O)C5=O)O[C@H]2C)C=CC1=O` [SAQUAYAMYCIN K], the concentration for 50% growth inhibition (GI50) in the test with PC-3 came to 0.148 µM; with NCI-H460, 7.28 µM. As to `C[C@@H]1O[C@@H](O[C@H]2[C@H](O)C[C@H](c3ccc4c(c3O)C(=O)C3=C(C4=O)[C@@]4(O)C(=O)C[C@](C)(O)C[C@@]4(O)C=C3)O[C@@H]2C)C=CC1=O` [SAQUAYAMYCINS A1], half-maximal inhibition in test [1] (IC50) was put at 101 µM. Take `C[C@@H]1O[C@@H](O[C@H]2[C@H](O)C[C@H](c3ccc4c(c3O)C(=O)C3=C(C4=O)[C@@]4(O)C(=O)C[C@](C)(O[C@H]5CC[C@H](O[C@H]6C=CC(=O)[C@H](C)O6)[C@H](C)O5)C[C@@]4(O)C=C3)O[C@@H]2C)C=CC1=O` [SAQUAYAMYCINS A]: the GI50 in the test on PC-3 stood at 0.106 µM; in the test on NCI-H460, 6.2 µM. Turning to `C[C@@H]1O[C@@H](O[C@H]2[C@H](O)C[C@H](c3ccc4c(c3O)C(=O)C3=C(C4=O)[C@@]4(O)C(=O)C[C@](C)(O[C@H]5CC[C@H](O[C@H]6CCC(=O)[C@H](C)O6)[C@H](C)O5)C[C@@]4(O)C=C3)O[C@@H]2C)C=CC1=O` [SAQUAYAMYCINS E], half-maximal inhibition in test [2] (IC50) required 1.8 µM. In test [2], `C[C@@H]1O[C@@H](O[C@H]2CC[C@H](O[C@@]3(C)CC(=O)[C@]4(O)C5=C(C=C[C@]4(O)C3)C(=O)c3c(ccc([C@H]4C[C@@H](O)[C@H](O[C@H]6CCC(=O)[C@H](C)O6)[C@@H](C)O4)c3O)C5=O)O[C@H]2C)C=CC1=O` [SAQUAYAMYCINS F] yielded an IC50 of 2 µM.

The term IC50 denotes the concentration needed to halve the response being measured. Lower therefore signals greater potency. Usually GI50 stands for the concentration that inhibits growth by half.
